Calls of active or inactive are those of the source. The calls are words filed in the database; no cut-off is given here.

A short description of series [1]: Antioxidant activity assessed as DPPH free radical scavenging activity after 10 mins. The series is classed as functional. For orientation: Loss of DPPH colour is used to gauge radical scavenging.
The test system of series [2] is B16-F1. In words: Antimelanogenic activity in mouse B16-F1 cells assessed as reduction in alpha-MSH-stimulated melanin production preincubated for 72 hrs followed by alpha-MSH-stimulation and measured after 2 hrs. The series is classed as functional, cell-based. The gist of the method: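 B16F1 cells seeded at 1 × 10⁵ cells/well, exposed to compound at indicated concentrations (up to 150 μM) together with 200 nM α-MSH for 72 h. Cells washed twice in PBS, dissolved in 1 N NaOH with 10% DMSO at 80 °C for 2 h, lysate absorbance read at 405 nm. IC₅₀ for melanin production; mean (SD) of three independent experiments.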

Series [3] is described as follows: Metal chelating activity of the compound assessed as Cu2+-compound complex formation at 50 uM after 10 mins by UV-Vis spectrophotometric analysis. The gist of the method:
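Copper chelation by UV–vis spectra (220–400 nm). 50 μL of 50 μM compound in ethanol mixed with 0.95 mL aqueous 10 μM CuSO₄, or water as control, incubated at 25 °C for 10 min before spectra recorded.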

The target in series [4] is T1, Tyrosinase (Mus musculus, UniProt P11344).
T1 sequence (P11344 whole entry): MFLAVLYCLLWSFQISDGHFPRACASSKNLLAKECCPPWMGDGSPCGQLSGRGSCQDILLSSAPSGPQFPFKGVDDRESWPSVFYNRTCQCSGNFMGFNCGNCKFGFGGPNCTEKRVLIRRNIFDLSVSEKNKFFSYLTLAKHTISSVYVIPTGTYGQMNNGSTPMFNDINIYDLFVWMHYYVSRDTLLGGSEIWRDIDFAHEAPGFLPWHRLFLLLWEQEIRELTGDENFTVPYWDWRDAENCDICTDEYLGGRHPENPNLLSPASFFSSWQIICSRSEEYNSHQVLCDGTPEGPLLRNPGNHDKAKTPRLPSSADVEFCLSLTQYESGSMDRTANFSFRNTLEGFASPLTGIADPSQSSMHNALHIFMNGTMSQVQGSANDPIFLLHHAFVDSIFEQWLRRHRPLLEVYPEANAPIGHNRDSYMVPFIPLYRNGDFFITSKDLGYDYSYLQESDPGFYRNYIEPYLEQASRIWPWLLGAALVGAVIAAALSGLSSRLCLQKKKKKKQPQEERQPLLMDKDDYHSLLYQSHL
Put plainly: Inhibition of tyrosinase in mouse B16-F1 cells. The series is classed as cell-based. The gist of the method: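 Lysate of B16F1 cells in RIPA buffer, spun 13,000 rpm for 30 min at 4 °C, supernatant protein quantified by BCA. IC₅₀; mean (SD) of three independent experiments.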

Series [5] deals with T2, Tyrosinase (Agaricus bisporus, UniProt O42713).
T2 sequence (O42713 whole entry): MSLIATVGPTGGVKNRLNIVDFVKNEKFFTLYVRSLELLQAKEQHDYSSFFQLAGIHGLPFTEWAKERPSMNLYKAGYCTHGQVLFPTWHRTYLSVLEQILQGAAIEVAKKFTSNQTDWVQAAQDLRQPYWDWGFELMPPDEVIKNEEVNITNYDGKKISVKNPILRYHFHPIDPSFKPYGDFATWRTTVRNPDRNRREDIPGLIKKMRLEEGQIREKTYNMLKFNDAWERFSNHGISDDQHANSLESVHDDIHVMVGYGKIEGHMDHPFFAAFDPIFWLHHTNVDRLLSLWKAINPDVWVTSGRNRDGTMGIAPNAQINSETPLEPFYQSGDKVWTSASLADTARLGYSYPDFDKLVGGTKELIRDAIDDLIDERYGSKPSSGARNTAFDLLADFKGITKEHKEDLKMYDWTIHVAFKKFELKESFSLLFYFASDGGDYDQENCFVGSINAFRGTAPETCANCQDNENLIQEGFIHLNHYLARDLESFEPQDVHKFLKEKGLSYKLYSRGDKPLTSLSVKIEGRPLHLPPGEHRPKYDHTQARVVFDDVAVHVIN
Put plainly: Inhibition of mushroom tyrosinase.

Series [6] deals with B16-F1. Put plainly: Cytotoxicity against mouse B16-F1 cells at 100 to 200 uM after 72 hrs by MTT assay. The series is classed as cell-based. The following applies: b16-f1, 72 h. Put shortly:
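B16F1 cells grown in DMEM with 10% FBS and 1% penicillin/streptomycin at 37 °C, 5% CO₂. Seeded 1 × 10⁴ cells/well, treated at 100, 150 and 200 μM for 72 h. Medium removed, MTT added for 1 h, formazan dissolved in DMSO, absorbance at 570 nm. Mean SD of three independent experiments vs untreated cells.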
For orientation: Formazan colour is commonly taken as a measure of viable cells.

A short description of series [7]: Drug uptake in mouse B16-F1 cells. The series is classed as ADME, cell-based.

For `O=C(/C=C/c1cccc(O)c1)NCCCNC(=O)/C=C/c1cccc(O)c1`, in series [1], the EC50 is more than 5000 µM. The IC50 in series [2] amounted to 95.3 µM; in series [4], 40.2 µM; in series [5] it was 55.2 µM. Moreover, the outcome in series [3] was Active. In addition, the Activity entry in series [6] is given as “Non-Toxic”.

On to `OC[C@H]1O[C@@H](Oc2ccc(O)cc2)[C@H](O)[C@@H](O)[C@@H]1O` [ARBUTIN], for which the EC50 in series [1] was 1700 µM. Moreover, in series [2], the IC50 is 148 µM.

With `COc1cc(/C=C/C(=O)NCCCNC(=O)/C=C/c2ccc(O)c(OC)c2)ccc1O`, the EC50 in series [1] amounted to 150 µM. The Drug uptake result in series [7] is on record as “Active”. In addition, the IC50 in series [2] worked out at 123 µM; in series [4], 65.2 µM; in series [5], 98.3 µM. In series [3], the result was Active. In addition, the Activity result in series [6] was “Non-Toxic”.

As for `COc1cc(/C=C/C(=O)NCCNC(=O)/C=C/c2ccc(O)c(OC)c2)ccc1O`, the EC50 in series [1] was 90 µM. The IC50 in series [2], in series [4] and in series [5] was more than 150 µM each time. In series [6], the Activity entry is given as “Non-Toxic”.

In the case of `COc1ccc(/C=C/C(=O)NCCCNC(=O)/C=C/c2ccc(OC)c(O)c2)cc1O`, in series [1], the EC50 came to 2310 µM. Moreover, the Drug uptake entry in series [7] is “Active”. The IC50 in series [2] is 111 µM; in series [4] it was 46.7 µM; in series [5], 55.3 µM. For the same compound, the outcome in series [3] was Active. Besides, the Activity result in series [6] is recorded as “Non-Toxic”.

Consider `O=C1O[C@H]([C@@H](O)CO)C(O)=C1O` [ASCORBIC ACID], for which the EC50 in series [1] amounted to 180 µM.

For `O=C(/C=C/c1ccc(O)cc1)NCCNC(=O)/C=C/c1ccc(O)cc1`, in series [1], the EC50 was more than 5000 µM. Also, the IC50 in series [2] is more than 150 µM; in series [4], more than 150 µM; in series [5], 4.6 µM. Besides, the Activity entry in series [6] is “Non-Toxic”.

Regarding `O=C(/C=C/c1ccc(O)cc1)NCCCCNC(=O)/C=C/c1ccc(O)cc1`, in series [1], the EC50 is more than 5000 µM. The Drug uptake entry in series [7] is recorded as “Active”. Besides, the half-maximal inhibitory concentration (IC50) in series [2] was more than 150 µM; in series [4], more than 150 µM; in series [5], 6.5 µM. Further, the Activity entry in series [6] is given as “Non-Toxic”.

As for `COc1ccc(/C=C/C(=O)NCCNC(=O)/C=C/c2ccc(OC)c(O)c2)cc1O`, the EC50 in series [1] was 2210 µM. Also, the results for the IC50 in series [2], in series [4] and in series [5] were more than 150 µM, more than 150 µM and 84.2 µM, respectively. In series [6], the Activity entry was “Non-Toxic”.

For the compound `O=C(/C=C/c1cccc(O)c1)NCCCCNC(=O)/C=C/c1cccc(O)c1`, the EC50 in series [1] was more than 5000 µM. For the same compound, the Drug uptake result in series [7] is given as “Active”. Moreover, the IC50 in series [2], in series [4] and in series [5] was more than 150 µM each time. Besides, the Activity result in series [6] is “Non-Toxic”.

For `COc1ccc(/C=C/C(=O)NCCCCNC(=O)/C=C/c2ccc(OC)c(O)c2)cc1O`, the EC50 in series [1] was determined as 4200 µM. The IC50 in series [2] is more than 150 µM; in series [4], more than 150 µM; in series [5], 80.2 µM. Further, the Activity result in series [6] is “Non-Toxic”.

For `O=C(/C=C/c1ccc(O)cc1)NCCCNC(=O)/C=C/c1ccc(O)cc1`, the EC50 in series [1] is more than 5000 µM. For the same compound, the half-inhibitory concentration (IC50) in series [2] turned out to be 45.6 µM; in series [4], 4.6 µM; in series [5] it was 3.4 µM. The result in series [3] was Active. Further, the Activity entry in series [6] is “Non-Toxic”.

On to `O=C(/C=C/c1cccc(O)c1)NCCNC(=O)/C=C/c1cccc(O)c1`, for which the EC50 in series [1] was more than 5000 µM. The IC50 was more than 150 µM in series [2], more than 150 µM in series [4] and 95.3 µM in series [5]. Moreover, the Activity entry in series [6] was “Non-Toxic”.

For the compound `COc1cc(/C=C/C(=O)NCCCCNC(=O)/C=C/c2ccc(O)c(OC)c2)ccc1O` [TERRESTRIBISAMIDE], the EC50 in series [1] came out at 830 µM. Also, the IC50 is more than 150 µM in series [2], 88.4 µM in series [4] and 108 µM in series [5]. Besides, the result in series [3] was Active. Also, the Activity result in series [6] is listed as “Non-Toxic”.

A word on the EC50: it is the concentration that produces a half-maximal response. As a reminder, the IC50 is the concentration that gives 50% inhibition.

The record behind these values is ChEMBL document CHEMBL4382225, “Dimeric cinnamoylamide analogues for regulation of tyrosinase activity in melanoma cells: A role of diamide-link chain length” (Bioorg Med Chem, 2018).
